Laboratory results from ChEMBL document CHEMBL1932969, “Acyl derivatives of boswellic acids as inhibitors of NF-κB and STATs” (Bioorg Med Chem Lett, 2012).
Active and inactive are the calls of the source. The calls are words filed in the database; no cut-off is given here.

Legend:
DU-145 = assay: Anticancer activity against human DU145 cells assessed as growth inhibition at 50 uM after 48 hrs by SRB assay; assay type: functional; settings: DU-145, 48 h, read-out: GI
How it was run: (§1)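 Cells exposed to test compounds at 50 µM for 48 h. Read-out is percent growth inhibition, with SEM given. 5-Fluorouracil and adriamycin serve as reference agents.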

PC-3 = assay: Anticancer activity against human PC3 cells assessed as growth inhibition at 50 uM after 48 hrs by SRB assay; assay type: functional; settings: PC-3, 48 h, read-out: GI; how it was run: as §1
HL-60 [1] = assay: Anticancer activity against human HL60 cells after 48 hrs by MTT assay; assay type: functional, cell-based; settings: HL-60, 48 h
How it was run: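 Cell proliferation measured by MTT. Cells are incubated with each analog for 48 h at the indicated concentrations, then MTT reduction is read as an index of viability. OD of the untreated control is taken as 100% viability, and IC50 is derived from this.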

HL-60 [2] = assay: Induction of necrosis in p53-deficient human HL60 cells at 50 uM after 6 hrs by FITC-conjugated annexinV/PI-based flow cytometric analysis; assay type: functional, cell-based
How it was run: (§2)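 HL-60 cells incubated with each analog at 50 µM for 6 h, stained with annexin V-FITC/propidium iodide and analysed by flow cytometry. Lower right quadrant is apoptotic, upper right post-apoptotic, upper left necrotic. Three experiments, with representative dot plots shown.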

HL-60 [3] = assay: Induction of autophagy in p53-deficient human HL60 cells at 50 uM after 6 hrs by acridine orange staining; assay type: functional, cell-based
How it was run: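 Autophagy scored by flow cytometry of HL-60 cells stained with acridine orange after 6 h exposure.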

HL-60 [4] = assay: Induction of apoptosis in p53-deficient human HL60 cells assessed as post-apoptotic cells at 50 uM after 6 hrs by FITC-conjugated annexinV/PI-based flow cytometric analysis (reference value: 1 %); assay type: functional; how it was run: as §2
HL-60 [5] = assay: Induction of apoptosis in p53-deficient human HL60 cells assessed as apoptotic cells at 50 uM after 6 hrs by FITC-conjugated annexinV/PI-based flow cytometric analysis (reference value: 5 %); assay type: functional; how it was run: as §2
HT-29 = assay: Anticancer activity against human HT-29 cells assessed as growth inhibition at 50 uM after 48 hrs by SRB assay; assay type: functional; settings: HT-29, 48 h, read-out: GI; how it was run: as §1
SW-620 = assay: Anticancer activity against human SW620 cells assessed as growth inhibition at 50 uM after 48 hrs by SRB assay; assay type: functional; settings: SW-620, 48 h, read-out: GI; how it was run: as §1
COLO 205 = assay: Anticancer activity against human COLO205 cells assessed as growth inhibition at 50 uM after 48 hrs by SRB assay; assay type: functional; settings: COLO 205, 48 h, read-out: GI; how it was run: as §1
HEp-2 = assay: Anticancer activity against human Hep2 cells assessed as growth inhibition at 50 uM after 48 hrs by SRB assay; assay type: functional; settings: HEp-2, 48 h, read-out: GI; how it was run: as §1
HL-60 [6] = assay: Induction of apoptosis in p53-deficient human HL60 cells assessed as DNA fragmentation at 50 uM after 6 hrs by agarose gel electrophoresis; assay type: functional, cell-based
How it was run: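 2 × 10⁶ HL-60 cells treated with derivatives at 50 µM for 6 h, then scored for an apoptotic DNA ladder of 180–200 bp fragments or multiples. The positive control is 4 µM camptothecin for 6 h.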

| Compound | IC50 (HL-60 [1]) [µM] | inhibition of growth at 50 µM (DU-145) [%] | inhibition of growth at 50 µM (PC-3) [%] | Activity (HL-60 [2]) | Activity (HL-60 [3]) | Activity (HL-60 [4]) [%] | Activity (HL-60 [5]) [%] | inhibition of growth at 50 µM (HT-29) [%] | inhibition of growth at 50 µM (SW-620) [%] | inhibition of growth at 50 µM (COLO 205) [%] | inhibition of growth at 50 µM (HEp-2) [%] | Activity (HL-60 [6]) |
| --- | --- | --- | --- | --- | --- | --- | --- | --- | --- | --- | --- | --- |
| C[C@H]1[C@H](C)CC[C@]2(C)CC[C@]3(C)C(=CC[C@@H]4[C@@]5(C)CC[C@@H](O)[C@](C)(C(=O)O)[C@@H]5CC[C@]43C)[C@H]12 [BOSWELLIC ACID] | 15 | 92 | 100 | inactive | inactive | 34 | 20 | 66 | 64 | 85 | 43 | – |
| CC[C@@]1(O)C(=O)OCc2c1cc1n(c2=O)Cc2cc3ccccc3nc2-1 [CAMPTOTHECIN] | – | – | – | – | – | 7 | 18 | – | – | – | – | – |
| CCCC(=O)O[C@@H]1CC[C@@]2(C)[C@@H](CC[C@]3(C)[C@@H]2CC=C2[C@@H]4[C@@H](C)[C@H](C)CC[C@]4(C)CC[C@]23C)[C@@]1(C)C(=O)O | 14 | 89 | 77 | inactive | inactive | 13 | 31 | 95 | 93 | 88 | 94 | Active |
| CCC(=O)O[C@@H]1CC[C@@]2(C)[C@@H](CC[C@]3(C)[C@@H]2C(=O)C=C2[C@@H]4[C@@H](C)[C@H](C)CC[C@]4(C)CC[C@]23C)[C@@]1(C)C(=O)O | 16 | 25 | 64 | inactive | inactive | 17 | 21 | 89 | 85 | 87 | 69 | Active |
| CO[C@@]12[C@H](COC(N)=O)C3=C(C(=O)C(C)=C(N)C3=O)N1C[C@@H]1N[C@@H]12 [MITOMYCIN] | – | 48 | 55 | – | – | – | – | 60 | 55 | 43 | 58 | – |

Second part, led by results:

| IC50 (HL-60 [1]) [µM] | Compound | inhibition of growth at 50 µM (DU-145) [%] | inhibition of growth at 50 µM (PC-3) [%] | Activity (HL-60 [2]) | Activity (HL-60 [3]) | Activity (HL-60 [4]) [%] | Activity (HL-60 [5]) [%] | inhibition of growth at 50 µM (HT-29) [%] | inhibition of growth at 50 µM (SW-620) [%] | inhibition of growth at 50 µM (COLO 205) [%] | inhibition of growth at 50 µM (HEp-2) [%] | Activity (HL-60 [6]) |
| --- | --- | --- | --- | --- | --- | --- | --- | --- | --- | --- | --- | --- |
| 13 | CCC(=O)O[C@@H]1CC[C@@]2(C)[C@@H](CC[C@]3(C)[C@@H]2CC=C2[C@@H]4[C@@H](C)[C@H](C)CC[C@]4(C)CC[C@]23C)[C@@]1(C)C(=O)O | 91 | 93 | inactive | inactive | 24 | 23 | 93 | 94 | 84 | 86 | Active |
| 12 | CCC(=O)O[C@H]1CC[C@@]2(C)[C@@H](CC[C@]3(C)[C@@H]2CC=C2[C@@H]4[C@@H](C)[C@H](C)CC[C@]4(C)CC[C@]23C)[C@@]1(C)C(=O)O | 88 | 95 | inactive | inactive | 20 | 18 | 92 | 89 | 86 | 87 | Active |
